Laboratory results published in article PMC3179183 (Bioorganic & medicinal chemistry letters, 2010).
Where two headings read alike, the source gives them in different places. One block for each compound: values may come before it.

Legend:
M5 [1] = target: T1, M5 (Homo sapiens, UniProt P08912); format: cell-based; details: single point 10 µM, M5-CHO cells
T1 sequence (P08912 1-532): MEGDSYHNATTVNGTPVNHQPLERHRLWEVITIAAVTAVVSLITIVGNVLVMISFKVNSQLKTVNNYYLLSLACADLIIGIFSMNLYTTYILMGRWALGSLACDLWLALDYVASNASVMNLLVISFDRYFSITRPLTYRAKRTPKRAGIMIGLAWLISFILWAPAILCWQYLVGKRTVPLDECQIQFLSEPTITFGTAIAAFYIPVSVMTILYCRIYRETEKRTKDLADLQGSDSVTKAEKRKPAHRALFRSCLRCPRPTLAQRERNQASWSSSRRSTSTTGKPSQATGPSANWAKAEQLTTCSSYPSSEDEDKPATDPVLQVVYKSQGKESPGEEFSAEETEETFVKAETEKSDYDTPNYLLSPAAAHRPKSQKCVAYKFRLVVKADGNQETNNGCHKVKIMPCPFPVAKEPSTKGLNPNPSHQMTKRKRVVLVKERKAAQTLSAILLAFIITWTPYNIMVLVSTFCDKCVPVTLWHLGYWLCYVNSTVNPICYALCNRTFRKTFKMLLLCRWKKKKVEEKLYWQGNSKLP

M5 [2] = target: T1, M5; test: M5 PAM activity, mobilization of intracellular calcium in M5 CHO cells; format: cell-based
M1 [3] = target: T2, M1 (Homo sapiens, UniProt P11229); test: 30 µM fold-shift selectivity assay, M1; format: cell-based
T2 sequence (P11229 1-460): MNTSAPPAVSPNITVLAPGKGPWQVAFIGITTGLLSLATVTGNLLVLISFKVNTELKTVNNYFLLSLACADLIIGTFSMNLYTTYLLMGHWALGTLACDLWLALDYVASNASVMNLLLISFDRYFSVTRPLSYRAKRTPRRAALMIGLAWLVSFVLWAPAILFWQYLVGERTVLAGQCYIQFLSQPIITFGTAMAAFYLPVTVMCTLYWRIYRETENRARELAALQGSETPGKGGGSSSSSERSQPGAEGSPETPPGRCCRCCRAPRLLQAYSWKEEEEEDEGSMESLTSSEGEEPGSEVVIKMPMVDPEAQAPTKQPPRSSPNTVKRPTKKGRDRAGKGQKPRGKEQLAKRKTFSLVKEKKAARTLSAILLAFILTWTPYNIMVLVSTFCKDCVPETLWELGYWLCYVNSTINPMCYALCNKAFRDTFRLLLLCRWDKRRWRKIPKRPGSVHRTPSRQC
Method in brief: (§1)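 Intracellular calcium mobilization in CHO cells expressing the receptor. Test compound at a fixed 30 µM, read as the fold-shift of the acetylcholine concentration-response. Data are means from at least three independent determinations.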

M2 [4] = target: T3, M2 (Homo sapiens, UniProt P08172); test: 30 µM fold-shift selectivity assay, M2; format: cell-based
T3 sequence (P08172 1-466): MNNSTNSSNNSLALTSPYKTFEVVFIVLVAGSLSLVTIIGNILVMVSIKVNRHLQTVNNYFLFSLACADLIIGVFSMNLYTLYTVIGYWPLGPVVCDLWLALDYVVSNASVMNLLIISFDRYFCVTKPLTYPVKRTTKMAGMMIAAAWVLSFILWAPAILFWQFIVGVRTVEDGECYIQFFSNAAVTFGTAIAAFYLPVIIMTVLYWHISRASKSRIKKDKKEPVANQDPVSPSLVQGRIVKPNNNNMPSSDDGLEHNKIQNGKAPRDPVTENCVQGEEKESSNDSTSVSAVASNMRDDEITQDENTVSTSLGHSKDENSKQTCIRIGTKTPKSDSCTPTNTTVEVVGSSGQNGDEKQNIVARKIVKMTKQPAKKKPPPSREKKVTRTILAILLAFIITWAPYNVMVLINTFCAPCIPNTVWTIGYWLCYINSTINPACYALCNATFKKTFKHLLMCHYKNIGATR
Method in brief: (§2)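 Intracellular calcium mobilization in CHO cells expressing the receptor co-transfected with Gqi5 to couple it to calcium signalling. Test compound at a fixed 30 µM, read as the fold-shift of the acetylcholine concentration-response. Data are means from at least three independent determinations.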

M3 [5] = target: T4, M3 (Homo sapiens, UniProt P20309); test: 30 µM fold-shift selectivity assay, M3; format: cell-based
T4 sequence (P20309 whole entry): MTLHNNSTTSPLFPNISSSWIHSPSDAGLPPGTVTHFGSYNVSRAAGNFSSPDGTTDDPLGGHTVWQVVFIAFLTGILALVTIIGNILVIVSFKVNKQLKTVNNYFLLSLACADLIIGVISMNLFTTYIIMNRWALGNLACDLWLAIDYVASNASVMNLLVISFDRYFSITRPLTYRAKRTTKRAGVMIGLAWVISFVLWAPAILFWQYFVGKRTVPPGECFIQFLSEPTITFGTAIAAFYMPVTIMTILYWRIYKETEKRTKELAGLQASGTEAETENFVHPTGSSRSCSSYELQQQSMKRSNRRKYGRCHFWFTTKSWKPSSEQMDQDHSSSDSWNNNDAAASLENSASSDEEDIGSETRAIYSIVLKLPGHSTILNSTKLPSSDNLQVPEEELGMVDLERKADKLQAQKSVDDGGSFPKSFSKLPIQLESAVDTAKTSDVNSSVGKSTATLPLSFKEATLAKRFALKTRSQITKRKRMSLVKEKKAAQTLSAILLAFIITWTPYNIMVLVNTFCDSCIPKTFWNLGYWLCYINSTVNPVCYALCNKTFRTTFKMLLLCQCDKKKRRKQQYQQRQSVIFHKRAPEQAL
Method in brief: as §1

M4 [6] = target: T5, M4 (Homo sapiens, UniProt P08173); test: 30 µM fold-shift selectivity assay, M4; format: cell-based
T5 sequence (P08173 1-479): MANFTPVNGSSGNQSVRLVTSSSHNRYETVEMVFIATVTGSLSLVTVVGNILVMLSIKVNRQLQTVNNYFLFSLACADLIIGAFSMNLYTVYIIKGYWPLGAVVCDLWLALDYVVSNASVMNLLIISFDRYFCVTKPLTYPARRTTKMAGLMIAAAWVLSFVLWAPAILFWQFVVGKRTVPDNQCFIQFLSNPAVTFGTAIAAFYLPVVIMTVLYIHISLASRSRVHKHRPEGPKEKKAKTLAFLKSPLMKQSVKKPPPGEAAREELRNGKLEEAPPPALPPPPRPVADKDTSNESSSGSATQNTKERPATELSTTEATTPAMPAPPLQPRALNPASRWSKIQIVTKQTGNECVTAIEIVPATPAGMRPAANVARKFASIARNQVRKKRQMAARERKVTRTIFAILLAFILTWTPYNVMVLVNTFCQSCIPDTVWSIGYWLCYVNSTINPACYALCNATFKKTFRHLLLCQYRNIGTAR
Method in brief: as §2

[7] = Ancillary pharmacology panel; format: binding
NET = NET (Homo sapiens, UniProt P23975); test: Ancillary pharmacology panel, NET; format: binding; details: same assay panel; significant = >50% inhibition at 10 µM
NET, sequence (P23975 whole entry): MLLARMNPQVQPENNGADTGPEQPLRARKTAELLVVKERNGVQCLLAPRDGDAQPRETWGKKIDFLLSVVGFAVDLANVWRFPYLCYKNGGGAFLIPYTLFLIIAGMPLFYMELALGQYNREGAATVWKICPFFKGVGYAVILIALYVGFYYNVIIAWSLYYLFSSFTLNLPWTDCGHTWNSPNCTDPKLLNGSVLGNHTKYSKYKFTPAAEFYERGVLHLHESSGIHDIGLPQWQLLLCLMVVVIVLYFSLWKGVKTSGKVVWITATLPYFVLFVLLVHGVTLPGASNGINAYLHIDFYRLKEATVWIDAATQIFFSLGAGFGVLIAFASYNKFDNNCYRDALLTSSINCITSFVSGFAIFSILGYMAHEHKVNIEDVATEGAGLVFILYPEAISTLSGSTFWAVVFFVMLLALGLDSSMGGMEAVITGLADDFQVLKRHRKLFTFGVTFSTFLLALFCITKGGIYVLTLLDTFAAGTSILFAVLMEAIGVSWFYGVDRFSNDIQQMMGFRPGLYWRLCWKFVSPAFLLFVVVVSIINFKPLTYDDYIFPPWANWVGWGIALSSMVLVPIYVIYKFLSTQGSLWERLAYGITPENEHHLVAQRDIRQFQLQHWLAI

H1 = H1 (Homo sapiens, UniProt P35367); test: Ancillary pharmacology panel, H1; format: binding; details: same assay panel; significant = >50% inhibition at 10 µM
H1, sequence (P35367 whole entry): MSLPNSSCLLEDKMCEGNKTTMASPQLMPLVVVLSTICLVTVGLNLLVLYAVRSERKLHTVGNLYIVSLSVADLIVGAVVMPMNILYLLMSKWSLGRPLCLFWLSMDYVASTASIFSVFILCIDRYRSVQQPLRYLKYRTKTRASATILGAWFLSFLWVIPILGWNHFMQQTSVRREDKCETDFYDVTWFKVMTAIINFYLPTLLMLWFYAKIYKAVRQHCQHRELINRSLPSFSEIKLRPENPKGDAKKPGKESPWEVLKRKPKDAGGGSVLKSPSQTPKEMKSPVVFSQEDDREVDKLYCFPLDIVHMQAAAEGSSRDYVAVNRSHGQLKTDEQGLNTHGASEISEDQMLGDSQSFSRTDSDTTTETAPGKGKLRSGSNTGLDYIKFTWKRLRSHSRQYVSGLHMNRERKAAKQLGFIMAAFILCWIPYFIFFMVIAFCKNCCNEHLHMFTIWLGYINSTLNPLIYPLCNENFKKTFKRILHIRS

M5 [8] = target: T1, M5; details: read-out: M5 EC50; vs. M2–M5; cited from earlier work
M1 [9] = target: T2, M1; details: read-out: M1 EC50, cited from earlier work
M2 [10] = target: T3, M2; details: read-out: M2 EC50, cited from earlier work
M3 [11] = target: T4, M3; details: read-out: M3 EC50, cited from earlier work
M4 [12] = target: T5, M4; details: read-out: M4 EC50, cited from earlier work
[13] = cited from earlier work
[14] = in words; cited from earlier work
M5 [15] = target: T1, M5; test: Human M5 ACh fold-shift assay at 30 µM; format: cell-based

SMILES: O=C1C(=O)N(Cc2ccc3c(c2)OCO3)c2ccc(OC(F)(F)F)cc21 [compound 13]
M5 PAM activity (in words) (M5 [2]): highly efficacious M5 PAM of comparable potency to 4

SMILES: Cn1cc(-c2ccc(CN3C(=O)C(=O)c4ccccc43)c(F)c2)cn1 [compound 2]
EC50 (M5 [8]): > 30 µM
EC50 (M1 [9]; PAM): 0.83 µM
EC50 (M2 [10]; vs. M2–M5): > 30 µM
EC50 (M3 [11]; vs. M2–M5): > 30 µM
EC50 (M4 [12]; vs. M2–M5): > 30 µM

SMILES: O=C1C(=O)N(Cc2ccc(-c3ccccc3)cc2F)c2ccc(OC(F)(F)F)cc21 [compound 11]
M5 PAM activity (in words) (M5 [2]): loss in both potency and efficacy

SMILES: O=C1C(=O)N(Cc2ccc(Oc3ccccc3)cc2)c2ccc(OC(F)(F)F)cc21 [compound 5]
number of targets with significant activity (>50% inhibition at 10 µM) ([7]; of 68 targets, 10 µM): 32 targets
EC50 (M1 [9]; vs. M1–M4): > 30 µM
EC50 (M2 [10]; vs. M1–M4): > 30 µM
EC50 (M3 [11]; vs. M1–M4): > 30 µM
EC50 (M4 [12]; vs. M1–M4): > 30 µM
logP [13]: > 4.5
solubility [14]: limited solubility

SMILES: O=C1C(=O)N(Cc2c(F)cc(-c3ccccc3)cc2F)c2ccc(OC(F)(F)F)cc21 [compound 12]
M5 PAM activity (in words) (M5 [2]): loss in both potency and efficacy

SMILES: O=C1C(=O)N(Cc2ccc(-c3ccccc3)cc2)c2ccc(OC(F)(F)F)cc21 [compound 4]
EC50 (M1 [9]; vs. M1–M4): > 30 µM
EC50 (M2 [10]; vs. M1–M4): > 30 µM
EC50 (M3 [11]; vs. M1–M4): > 30 µM
EC50 (M4 [12]; vs. M1–M4): > 30 µM
logP [13]: > 4.5
solubility [14]: limited solubility

Continued, in another order:

ability to potentiate an EC20 of ACh (M5 [1]): did decrease the ACh EC20
SMILES: CN(C)CCOc1ccc2c(c1)C(=O)C(=O)N2Cc1ccc(-c2ccccc2)cc1 [10gg]

M5 PAM activity (in words) (M5 [2]): devoid of M5 PAM activity
SMILES: O=C1C(=O)N(Cc2ccc(-c3ccncc3)cn2)c2ccc(OC(F)(F)F)cc21 [21c]

activity at NET (NET): significant activity
activity at H1 (H1): significant activity
SMILES: O=C1C(=O)N(Cc2ccc(Oc3cccc(F)n3)cc2)c2ccc(OC(F)(F)F)cc21 [27b]
effect on M1, fold-shift selectivity (M1 [3]): neither 22a nor 27b showed any significant effect
effect on M2, fold-shift selectivity (M2 [4]): neither 22a nor 27b showed any significant effect
effect on M3, fold-shift selectivity (M3 [5]): neither 22a nor 27b showed any significant effect
effect on M4, fold-shift selectivity (M4 [6]): neither 22a nor 27b showed any significant effect
number of targets with modest activities ([7]; of the 68 targets): 11 targets

M5 PAM activity (in words) (M5 [2]): devoid of M5 PAM activity
SMILES: O=C1C(=O)N(Cc2ccc(-c3cccnc3)cn2)c2ccc(OC(F)(F)F)cc21 [21b]

ability to potentiate an EC20 of ACh (M5 [1]): did decrease the ACh EC20
SMILES: O=C1C(=O)N(Cc2ccc(-c3ccccc3)cc2)c2ccc(OCCN3CCCC3)cc21 [10kk]

ability to potentiate an EC20 of ACh (M5 [1]): did decrease the ACh EC20
SMILES: CC1CCCN(COc2ccc3c(c2)C(=O)C(=O)N3Cc2ccc(-c3ccccc3)cc2)C1 (centres unmarked) [10ee]

allosteric agonism (M5 [15]): ~ 20%
SMILES: O=C1C(=O)N(Cc2ccc(-c3ccccc3)nc2)c2ccc(OC(F)(F)F)cc21 [22a]
effect on M1, fold-shift selectivity (M1 [3]): neither 22a nor 27b showed any significant effect
effect on M2, fold-shift selectivity (M2 [4]): neither 22a nor 27b showed any significant effect
effect on M3, fold-shift selectivity (M3 [5]): neither 22a nor 27b showed any significant effect
effect on M4, fold-shift selectivity (M4 [6]): neither 22a nor 27b showed any significant effect
